From publication PMC3709443 (Natural product communications, 2009)
In brackets after ≈: the same amount, converted by molar mass. Like-named read-outs stand apart in the source and are kept apart here.

Legend:
[1] = tested on: P. falciparum D6 (chloroquine-sensitive clone); assay: Antimalarial parasite LDH assay, D6 strain; assay type: cell-based, Plasmodium falciparum; conditions: for IC50: Plasmodium falciparum, D6, 72 h, read-out: P. falciparum D6 IC50; for P. falciparum D6 IC50: chloroquine-sensitive clone, 72 h, pLDH readout
[2] = tested on: P. falciparum W2 (chloroquine-resistant clone); assay: Antimalarial parasite LDH assay, W2 strain; assay type: cell-based, Plasmodium falciparum; conditions: for IC50: Plasmodium falciparum, W2, 72 h, read-out: P. falciparum W2 IC50; for P. falciparum W2 IC50: chloroquine-resistant clone, 72 h, pLDH readout
[3] = tested on: VERO cells (monkey kidney fibroblasts); assay: Cytotoxicity to VERO cells; assay type: cell-based; conditions: for IC50: Primates, Vero; for VERO cells IC50: Table 2, maximum dose tested 4760 ng/mL
[4] = tested on: Escherichia coli ATCC 35218; assay: Antimicrobial susceptibility assay, E. coli; assay type: cell-based; conditions: for E. coli IC50: first value of IC50/MIC
Outline: (§1)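 Modified CLSI broth dilution with test compound dissolved in DMSO and serially diluted in 20% DMSO/saline, in duplicate. Inoculum prepared to target CFU/mL. Plates read at 630 nm before and after incubation. IC50 from percent growth vs concentration. MIC is the lowest concentration with no detectable growth. MBC is the lowest concentration giving no growth when 5 μL from clear wells is subcultured on agar. Ciprofloxacin control.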

[5] = tested on: Mycobacterium intracellulare ATCC 23068; assay: Antimicrobial susceptibility assay, M. intracellulare; assay type: cell-based; conditions: for M. intracellulare IC50: first value of IC50/MIC
Outline: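 Modified Alamar Blue procedure within modified CLSI methods. Test compound in DMSO, serially diluted in 20% DMSO/saline, duplicate wells. Inoculum in assay medium to target CFU/mL. Fluorescence 544ex/590em read before and after incubation. IC50 from percent growth vs concentration. MIC is the lowest concentration with no detectable growth. MBC from 5 μL of clear wells subcultured on agar. Ciprofloxacin control.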

[6] = tested on: methicillin-resistant Staphylococcus aureus ATCC 43300 (MRS); assay: Antimicrobial susceptibility assay, MRS; assay type: cell-based; conditions: for MRS IC50: first value of IC50/MIC
Outline: as §1

[7] = tested on: Leishmania donovani promastigotes; assay: Antileishmanial assay; assay type: cell-based; conditions: for L. donovani IC50 / L. donovani IC90: promastigotes, 26°C, 72 hours; for IC50 / IC90: Leishmania donovani, 72 h; for IC50: read-out: L. donovani IC50; for IC90: read-out: L. donovani IC90
Outline: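 L. donovani promastigote culture at 2×10^6 cells/mL exposed to diluted test compound in 96-well format. Incubation 26°C, 72 h. Growth read by Alamar blue. IC50 computed from the growth-inhibition curve. Pentamidine and amphotericin B served as reference agents.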

[8] = tested on: Aspergillus fumigatus ATCC 90906; assay: Antimicrobial susceptibility assay, A. fumigatus; assay type: cell-based; conditions: for A. fumigatus IC50: first value of IC50/MIC
Outline: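 Modified CLSI broth dilution. Test compound dissolved in DMSO, serially diluted in 20% DMSO/saline and plated in duplicate. Inoculum prepared in assay medium to target CFU/mL. Fluorescence (544ex/590em) read before and after incubation. IC50 from percent growth vs concentration. MIC is the lowest concentration with no detectable growth. MFC is taken from 5 μL of each clear well subcultured on agar. Amphotericin B control.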

[9] = tested on: Cryptococcus neoformans ATCC 90113; assay: Antimicrobial susceptibility assay, C. neoformans; assay type: cell-based; conditions: for C. neoformans IC50: first value of IC50/MIC, 50% inhibition of growth; for C. neoformans MIC: second value of IC50/MIC, no detectable growth
Outline: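 Modified CLSI broth dilution. Test compound in DMSO, serially diluted in 20% DMSO/saline, duplicate wells. Inoculum in assay medium to target CFU/mL, with growth, solvent and media controls. Absorbance at 630 nm before and after incubation. IC50 from percent growth vs concentration. MIC is the lowest concentration without detectable growth. MFC comes from 5 μL of clear wells plated on agar, no growth. Amphotericin B control.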

[10] = tested on: LLC-PK11: Pig kidney epithelial; assay: Cytotoxicity assay; assay type: cell-based; conditions: 48 hours; Neutral Red
Outline: (§2)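 ATCC-sourced cells seeded at 25000 cells/well and incubated 24 h. Test compound was then added at various concentrations for a further 48 h. Viable cells were measured by a modified Neutral Red procedure. IC50 was determined from dose-response curves of percent growth inhibition. Doxorubicin was the positive control and DMSO the vehicle control.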

[11] = tested on: SK-OV-3: Human ovarycarcinoma; assay: Cytotoxicity assay; assay type: cell-based; conditions: for SK-OV-3 IC50: 48 hours, Neutral Red
Outline: as §2

[12] = tested on: SK-MEL: Human malignant melanoma; assay: Cytotoxicity assay; assay type: cell-based; conditions: for SK-MEL IC50: 48 hours, Neutral Red
Outline: as §2

[13] = tested on: KB: Human epidermoid carcinoma; assay: Cytotoxicity assay; assay type: cell-based; conditions: for KB IC50: 48 hours, Neutral Red
Outline: as §2

[14] = tested on: BT-549: Human ductal carcinoma; assay: Cytotoxicity assay; assay type: cell-based; conditions: for BT-549 IC50: 48 hours, Neutral Red
Outline: as §2

## CCN(CC)CCCC(C)Nc1ccnc2cc(Cl)ccc12 (stereo not drawn) [Chloroquine, chloroquine, reference compound]
[1]
  IC50: 0.015 µg/mL (≈ 0.0469 µM)
[2]
  IC50: 0.135 µg/mL (≈ 0.422 µM)
[3]; read-out: VERO cells IC50
  IC50: > 4.76 µg/mL

## O=C(O)c1cn(C2CC2)c2cc(N3CCNCC3)c(F)cc2c1=O [Ciprofloxacin, ciprofloxacin, reference compound]
[4]; Escherichia coli, ATCC35218, read-out: E. coli IC50
  IC50: 0.004 µg/mL (≈ 0.0121 µM)
[5]; Mycobacterium intracellulare, ATCC23068, read-out: M. intracellulare IC50
  IC50: 0.5 µg/mL (≈ 1.51 µM)
[5]; Mycobacterium intracellulare, ATCC23068, read-out: M. intracellulare MIC
  MIC: 1 µg/mL (≈ 3.02 µM)
[6]; Staphylococcus aureus, ATCC43300, read-out: MRS IC50
  IC50: 0.09 µg/mL (≈ 0.272 µM)
[6]; Staphylococcus aureus, ATCC43300, read-out: MRS MIC
  MIC: 0.5 µg/mL (≈ 1.51 µM)

## 6-Hydroxybudmunchiamine K [Compound 2]
[7]
  L. donovani IC50: 3.4 µg/mL
  L. donovani IC90: 7 µg/mL
[8]
  A. fumigatus IC50: -/- (- =Not Active)
[9]
  C. neoformans IC50: 10.0 µg/mL
  antimicrobial activity against C. neoformans in words: weakly active
  C. neoformans MIC: 20.0 µg/mL
[10]
  LLC-PK11 IC50: 5.3 µg/mL
[1]
  P. falciparum D6 IC50: 0.16 µg/mL
[11]
  SK-OV-3 IC50: 6.5 µg/mL
[4]
  E. coli IC50: -/- (- =Not Active)
[5]
  M. intracellulare IC50: -/- (- =Not Active)
[12]
  SK-MEL IC50: 5.8 µg/mL
[2]
  P. falciparum W2 IC50: 0.22 µg/mL
[13]
  KB IC50: 6.0 µg/mL
[6]
  MRS IC50: -/- (- =Not Active)
[14]
  BT-549 IC50: 6.0 µg/mL
[3]
  VERO cells IC50: NC (NC = Not cytotoxic (up to the maximum dose tested of 4760 ng/mL))

## CCCCCCCCCCCCCCCC1CC(=O)NCCCN(C)CCCCN(C)CCCN1 (stereo not drawn) [Compound 3, 5-Normethylbudmunchiamine K]
[7]; in words
  antileishmanial activity compared with pentamidine: more potent than pentamidine
[7]
  L. donovani IC50: 0.8 µg/mL
  L. donovani IC90: 1.3 µg/mL
[8]
  A. fumigatus IC50: -/- (- =Not Active)
[9]
  C. neoformans IC50: 1.0 µg/mL
  C. neoformans MIC: 2.5 µg/mL
[10]
  LLC-PK11 IC50: 2.5 µg/mL
[1]
  P. falciparum D6 IC50: 0.14 µg/mL
[11]
  SK-OV-3 IC50: 4.8 µg/mL
[4]
  E. coli IC50: 6.5 µg/mL
[4]; second value of IC50/MIC
  E. coli MIC: 10.0 µg/mL
[5]
  M. intracellulare IC50: 4.0 µg/mL
[5]; second value of IC50/MIC
  M. intracellulare MIC: 20.0 µg/mL
[12]
  SK-MEL IC50: 2.0 µg/mL
[2]
  P. falciparum W2 IC50: 0.21 µg/mL
[13]
  KB IC50: 2.3 µg/mL
[6]
  MRS IC50: 6.5 µg/mL
[6]; second value of IC50/MIC
  MRS MIC: 10.0 µg/mL
[14]
  BT-549 IC50: 2.0 µg/mL
[3]
  VERO cells IC50: 3 µg/mL

## C[C@@H]1CC[C@H]2[C@@H](C)C(=O)O[C@@H]3O[C@@]4(C)CC[C@@H]1[C@]32OO4 [Artemisinin, artemisinin, reference compound]
[1]
  IC50: 0.01 µg/mL (≈ 0.0354 µM)
[2]
  IC50: 0.006 µg/mL (≈ 0.0213 µM)
[3]; read-out: VERO cells IC50
  IC50: > 4.76 µg/mL

## N=C(N)c1ccc(OCCCCCOc2ccc(C(=N)N)cc2)cc1 [Pentamidine, reference compound]
[7]
  IC50: 2.1 µg/mL (≈ 6.17 µM)
  IC90: 4 µg/mL (≈ 11.7 µM)

## 6-Hydroxy-5-normethylbudmunchiamine K [Compound 4]
[7]
  L. donovani IC50: 2.1 µg/mL
  L. donovani IC90: 7 µg/mL
[8]
  A. fumigatus IC50: -/- (- =Not Active)
[9]
  C. neoformans IC50: 6.0 µg/mL
  antimicrobial activity against C. neoformans in words: weakly active
  C. neoformans MIC: 10.0 µg/mL
[10]
  LLC-PK11 IC50: 6.0 µg/mL
[1]
  P. falciparum D6 IC50: 0.12 µg/mL
[11]
  SK-OV-3 IC50: 6.2 µg/mL
[4]
  E. coli IC50: -/- (- =Not Active)
[5]
  M. intracellulare IC50: 20.0 µg/mL
[12]
  SK-MEL IC50: 5.7 µg/mL
[2]
  P. falciparum W2 IC50: 0.27 µg/mL
[13]
  KB IC50: 5.4 µg/mL
[6]
  MRS IC50: 20.0 µg/mL
[14]
  BT-549 IC50: 6.0 µg/mL
[3]
  VERO cells IC50: NC (NC = Not cytotoxic (up to the maximum dose tested of 4760 ng/mL))

## C[C@@H]1[C@H](O)[C@@H](C)/C=C/C=C/C=C/C=C/C=C/C=C/C=C/[C@H](O[C@@H]2O[C@H](C)[C@@H](O)[C@H](N)[C@@H]2O)C[C@@H]2O[C@](O)(C[C@@H](O)C[C@@H](O)[C@H](O)CC[C@@H](O)C[C@@H](O)CC(=O)O[C@H]1C)C[C@H](O)[C@H]2C(=O)O [Amphotericin B, amphotericin B, reference compound]
[7]
  IC50: 0.32 µg/mL (≈ 0.346 µM)
  IC90: 0.8 µg/mL (≈ 0.866 µM)
[8]; Aspergillus fumigatus, ATCC90906, read-out: A. fumigatus IC50
  IC50: 0.6 µg/mL (≈ 0.649 µM)
[8]; Aspergillus fumigatus, ATCC90906, read-out: A. fumigatus MIC
  MIC: 1.25 µg/mL (≈ 1.35 µM)
[9]; Cryptococcus neoformans, ATCC90113, read-out: C. neoformans IC50
  IC50: 0.8 µg/mL (≈ 0.866 µM)
[9]; Cryptococcus neoformans, ATCC90113, read-out: C. neoformans MIC
  MIC: 1.25 µg/mL (≈ 1.35 µM)

## COc1cccc2c1C(=O)c1c(O)c3c(c(O)c1C2=O)C[C@@](O)(C(=O)CO)C[C@@H]3O[C@H]1C[C@H](N)[C@H](O)[C@H](C)O1 [Doxorubicin, reference compound]
[11]; Homo sapiens, SK-OV-3, 48 h, read-out: SK-OV-3 IC50
  IC50: 0.9 µg/mL (≈ 1.66 µM)
[12]; Homo sapiens, 48 h, read-out: SK-MEL IC50
  IC50: 0.85 µg/mL (≈ 1.56 µM)
[13]; Homo sapiens, 48 h, read-out: KB IC50
  IC50: 0.9 µg/mL (≈ 1.66 µM)
[14]; Homo sapiens, BT-549, 48 h, read-out: BT-549 IC50
  IC50: 0.9 µg/mL (≈ 1.66 µM)
[3]; 48 h, read-out: VERO IC50
  IC50: > 5 µg/mL
